The record followed here is PubChem BioAssay.

Test [1] deals with Pantothenate synthetase (Mycobacterium tuberculosis (strain ATCC 25618 / H37Rv)) (UniProt P9WIL5). Put plainly: Coupled enzyme confirmation of inhibitors against recombinant Mtb PanC (AID 375; call rule not given here;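 further: 0% = full reaction with vehicle and 100% = no enzyme background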). The note with it: coupled enzyme assay; at 10 µM, stronger effect = higher value.
Test [2] in a line: reduced viability of SK-BR-3 breast cancer cells – cell-based, 24 h, human, pilot screen (AID 572;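 active means viability at or below 10% of carrier control in both of two separate runs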;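 further: compound exposure lasted between 18 and 24 h rather than exactly 24 h; 100% = carrier-treated control wells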). To be noted: SK-BR-3 viability, CellTiter-Glo luminescence, at 10 µM, stronger effect = lower value. On the technique in general: Cellular ATP, detected with luciferase, serves as a proxy for viable cell number.
A short description of test [3]: HUVEC growth inhibition – cell-based, human, primary screen (AID 575).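 Further: 100% = median of untreated cell wells with 0.1% DMSO on each plate.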 The note with it: HUVEC proliferation, CellTiter-Glo luminescence, 72 h; at 10 µM; stronger effect = lower value. A digest of the protocol: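 Material: primary human umbilical vein endothelial cells / Schedule: 72 h exposure, 37 °C, 5% CO2, 30 min RT equilibration / Signal: ATP-based CellTiter-Glo luminescent read / Read-out basis: percent of median DMSO-control luminescence / Control set: 32 DMSO-only cell-control wells (high), 32 MePR drug-control wells (low) per plate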

Test [4] can be described thus: H69AR cell proliferation blockers – human, duplicate replicates, primary screen (AID 580;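 active means viability at or under a set limit in both replicates, limit being median viability minus 3 SD, cut at about 48% in these data, passing the limit was not always enough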;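 further: 100% = mean luminescence of untreated wells and 0% = no signal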). The note with it: H69AR lung tumor cells viability, ATP luminescence, 72 h; at 10 µM; stronger effect = lower value.
Test [5] is described as follows: MRP1 drug-resistance reversers in H69AR cells – cell-based, doxorubicin co-treatment, pilot screen (AID 601;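 active means viability loss from added drug above about 55%, and viability with drug at most 40%, in both replicates, limit read from the data, passing the limit was not always enough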). The note with it: CellTiter-Glo, 72 h, at 10 µM; for differential viability (reversal): stronger effect = higher value.
Test [6] is described as follows: yeast transport mutant growth inhibition pilot in 384-well plates, post-Golgi transport modulator project (AID 636; in the data active means inhibition above about 31%). The note with it: absorbance 615 nm, about 18 h, stronger effect = higher value.
A short description of test [7]: growth suppression of yeast trafficking mutant, preliminary HTS, modulators of trafficking downstream of Golgi apparatus project, 1536-format plate, OD 615 nm (AID 637; in the data active means inhibition above about 30%). To be noted: yeast transport mutant growth, absorbance 615 nm, 18 h; stronger effect = higher value.
Test [8] is described as follows: Her2 expression decrease, cell viability multiplex – SKBR3 breast tumor cells, AlphaScreen, ATP viability, primary screen (AID 461;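 active means Her2 level under about 52% in both replicate screens, with viability over 70% of control, limit read from the data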;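 on Her2 level: lower value means less Her2 protein in the cells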;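 on viability: percent of carrier control wells set as 100% viability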). To be noted: SKBR3 Her2 protein level, 18-24 h, measured here: SKBR3 viability, ATP luminescence, at 10 µM. A general note: Bead proximity is the source of the signal in Alpha formats.
Test [9] deals with Receptor tyrosine-protein kinase erbB-2 (Homo sapiens) (UniProt P04626). Described as above. To be noted: 18-24 h, at 10 µM, stronger effect = lower value.
The mark [10] stands for this setting: H69AR cells + 2 uM doxorubicin, measured here: viability with 2 uM doxorubicin, stronger effect = lower value.
Where [11] appears, read: H69AR cells, compound alone cytotoxicity.

The structures appear in SMILES notation. Active and inactive are the calls of the source.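 How the source made its calls, unless noted: active means viability at or below 30% in both replicate assays; inconclusive means viability at or below 30% in just one of the two assays; inactive means the rest.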

Chain of Pantothenate synthetase (Mycobacterium tuberculosis (strain ATCC 25618 / H37Rv)) (P9WIL5 whole entry, looked up): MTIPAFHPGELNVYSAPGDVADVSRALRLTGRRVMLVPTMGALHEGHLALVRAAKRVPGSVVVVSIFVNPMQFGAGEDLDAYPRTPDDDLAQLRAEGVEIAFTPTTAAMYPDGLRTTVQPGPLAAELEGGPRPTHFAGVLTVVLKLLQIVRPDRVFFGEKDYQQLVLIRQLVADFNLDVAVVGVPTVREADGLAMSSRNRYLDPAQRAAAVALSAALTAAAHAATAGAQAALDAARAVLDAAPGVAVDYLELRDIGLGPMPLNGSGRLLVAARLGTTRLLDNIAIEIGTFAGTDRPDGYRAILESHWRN
Chain of Receptor tyrosine-protein kinase erbB-2 (Homo sapiens) (P04626 whole entry, looked up): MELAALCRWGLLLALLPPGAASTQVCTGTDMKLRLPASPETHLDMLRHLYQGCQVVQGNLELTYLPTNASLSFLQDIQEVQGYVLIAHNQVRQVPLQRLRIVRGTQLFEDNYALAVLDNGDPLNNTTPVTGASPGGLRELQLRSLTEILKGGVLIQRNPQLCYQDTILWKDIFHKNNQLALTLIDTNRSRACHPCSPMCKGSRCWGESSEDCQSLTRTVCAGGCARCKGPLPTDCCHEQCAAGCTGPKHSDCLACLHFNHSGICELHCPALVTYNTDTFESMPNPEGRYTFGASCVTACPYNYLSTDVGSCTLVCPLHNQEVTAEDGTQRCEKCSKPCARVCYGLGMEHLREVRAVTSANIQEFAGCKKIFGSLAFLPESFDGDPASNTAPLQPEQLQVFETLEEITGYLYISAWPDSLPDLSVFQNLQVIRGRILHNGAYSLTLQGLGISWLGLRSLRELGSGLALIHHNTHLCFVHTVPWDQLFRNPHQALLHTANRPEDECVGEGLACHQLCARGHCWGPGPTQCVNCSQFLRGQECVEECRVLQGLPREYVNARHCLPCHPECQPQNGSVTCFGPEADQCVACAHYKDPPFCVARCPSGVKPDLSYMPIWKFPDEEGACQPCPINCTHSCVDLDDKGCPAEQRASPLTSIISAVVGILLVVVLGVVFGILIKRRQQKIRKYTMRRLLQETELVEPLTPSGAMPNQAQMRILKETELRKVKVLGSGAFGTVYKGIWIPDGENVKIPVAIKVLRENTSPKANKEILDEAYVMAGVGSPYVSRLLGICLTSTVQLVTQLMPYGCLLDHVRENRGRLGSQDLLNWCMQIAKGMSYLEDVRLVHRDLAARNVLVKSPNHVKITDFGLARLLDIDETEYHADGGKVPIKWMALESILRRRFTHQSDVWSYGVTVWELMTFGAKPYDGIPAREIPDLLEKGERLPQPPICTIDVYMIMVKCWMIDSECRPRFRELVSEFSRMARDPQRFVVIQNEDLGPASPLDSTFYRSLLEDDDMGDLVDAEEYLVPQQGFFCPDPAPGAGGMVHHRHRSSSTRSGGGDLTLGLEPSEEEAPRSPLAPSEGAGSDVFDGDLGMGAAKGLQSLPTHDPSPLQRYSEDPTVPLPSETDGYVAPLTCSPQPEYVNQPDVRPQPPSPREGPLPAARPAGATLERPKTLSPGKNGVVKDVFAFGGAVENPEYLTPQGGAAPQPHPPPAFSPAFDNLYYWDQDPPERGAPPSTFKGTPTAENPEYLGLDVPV

In general, inhibition refers to the change of the read-out against control, counted positive when it falls. What is called viability is a read-out of living cells in per cent, often relative to untreated cells. Turning to `CCCC(=O)OCC[N+](C)(C)C`, the inhibition was 0% (inactive) in [1], 1.04% (inactive) in [6] and 40.7% (active) in test [7]. Moreover, the viability in test [2] was 83% (inactive); in test [3], 93.4% (inactive); in test [4], 101% (inactive); in test [5] (setting [10]), 106%; in test [5] (setting [11]), 101%. Also, the differential viability (reversal) in [5] (H69AR cells + 2 uM doxorubicin) was -4.88% (inactive).
As for `NCC(CC(=O)O)c1ccc(Cl)cc1` (stereo not drawn), the figures for the inhibition in [1], in test [6] and in test [7] were 0% (inactive), -1.43% (inactive) and 4.67% (inactive), respectively. Further, the viability is 83% (inactive) in test [2]; 78.3% (inactive) in test [3]; 106% (inactive) in test [4]; 107% in [5] (setting [10]); 106% in test [5] (setting [11]). The differential viability (reversal) in test [5] (H69AR cells + 2 uM doxorubicin) is -1.38% (inactive).
On to `Cc1ccc(O)c(CN2CCN(c3ccccc3)CC2)c1`, for which the inhibition in [1] was 13% (inactive); in [6], -8.38% (inactive); in [7], 1.33% (inactive). The viability in test [8] was 94%; in test [2], 94% (inactive); in test [3] it was 101% (inactive); in test [4], 85.5% (inactive); in test [5] (setting [10]), 74%; in [5] (setting [11]) it was 85.5%. In addition, the Her2 level in [9] is 88.5% (inactive). For the same molecule, the differential viability (reversal) in [5] (H69AR cells + 2 uM doxorubicin) was 11.5% (inactive).
For the molecule `CC[N+]1(C)CCCC(OC(=O)C(O)(c2ccccc2)c2ccccc2)C1` (stereo not drawn), the inhibition is 0% (inactive) in [1], -5.71% (inactive) in test [6] and -3.67% (inactive) in test [7]. The viability in [2] was 81% (inactive); in test [3], 76.8% (inactive); in [4], 101% (inactive); in test [5] (setting [10]) it was 89.6%; in test [5] (setting [11]), 101%. Moreover, the differential viability (reversal) in test [5] (H69AR cells + 2 uM doxorubicin) is 11.1% (inactive).
Turning to `CCN1c2nc3ccccn3c(=O)c2CC2(C(=O)N(C)C(=O)N(C)C2=O)C1C` (stereo not drawn), the inhibition in test [1] was 0% (inactive); in [6] it was -9.18% (inactive); in test [7], 2.9% (inactive). Further, the viability was 119% (inactive) in test [2]; 104% (inactive) in test [3]; 96% (inactive) in [4]; 90% in test [5] (setting [10]); 96% in [5] (setting [11]). For the same molecule, the differential viability (reversal) in test [5] (H69AR cells + 2 uM doxorubicin) was 5.97% (inactive).
`COc1cc(/C=N/n2cnnc2)ccc1OC(=O)N(C)C`: the values for the inhibition in test [1], in test [6] and in test [7] were 6% (inactive), -4.21% (inactive) and -2.06% (inactive), respectively. Besides, the viability was 97% in [8]; 97% (inactive) in test [2]; 99.5% (inactive) in [3]; 102% (inactive) in [4]; 92.7% in test [5] (setting [10]); 102% in test [5] (setting [11]). In test [9], the Her2 level was 96.5% (inactive). Besides, the differential viability (reversal) in test [5] (H69AR cells + 2 uM doxorubicin) was 9.57% (inactive).
